The record followed here is ChEMBL document CHEMBL5154797 (Eur J Med Chem, 2022).

In one series the test system is Huh-7. Nature of the series: Cytotoxicity against human HuH-7 cells assessed as reduction in cell viability incubated for 24 hrs by microplate reader assay. In kind it is functional.
A short description of series [1]: Binding affinity to rabies recombinant GST-His-tagged G-glycoprotein protein (20 to 459 AA residues) expressed in Escherichia coli BL21 (DE3) cells assessed as Kd treated for 60 secs followed dissociation time of 120 secs by SPR analysis. More on the design: species or system Lyssavirus rabies. Put shortly:
(§1)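 Biacore SPR with PBS-P as sample and running buffer. Target protein was amine-coupled to a CM5 chip in sodium acetate pH 4.0. Compound dilution series flowed at 30 μL/min, with 60 s contact and 120 s dissociation. Reference flow cell and blank cycle responses were subtracted.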

The test system of series [2] is Lyssavirus rabies. In words: Antirabies activity against rabies CVS infected in golden hamster BSR cells preincubated for 1 hr followed by mixing of cells measured after 24 hrs by inverted fluorescence microscope analysis. In kind it is functional, organism-based.
A further series has as its system SARS-CoV-2. Nature of the series: Antiviral activity against S-protein based pseudotyped SARS-CoV-2 infected in Huh7 cells measured after 24 hrs by bright-Glo luciferase assay. In kind it is functional, organism-based. The note with it: Severe acute respiratory syndrome coronavirus 2, Huh-7, 24 h. The procedure, abridged:
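Serial dilutions from 200 μM were held with pseudotyped SARS-CoV-2 (1.3 × 10^4 TCID50) at 37 °C for 1 h, then mixed with Huh7 cells (2000 cells/well) and incubated 24 h. EC50 was calculated from bioluminescence intensity.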

The nature of series [3]: Cytotoxicity against golden hamster BSR cells assessed as reduction in cell viability incubated for 24 hrs by microplate luminometer method. The following applies: BSR cells. Type of series: toxicity, cell-based, Mesocricetus auratus. The procedure, abridged:
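BSR cells given serial dilutions from 200 μM, with medium in place of virus. After 24 h at 37 °C, viability was read by luminometer and CC50 calculated.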

Series [4] is described as follows: Acute toxicity in Kunming mouse assessed as lethal dose administered orally measured after 7 days. The note with it: in vivo, 800 mg/kg, route po, time 7 day. The procedure, abridged: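 Female Kunming mice (20.0 ± 1.0 g), 6 per group, randomly assigned. Single oral dose of 0, 200, 400, 600 or 800 mg•kg−1, with ddH2O as control. Body weight, behaviour and survival monitored for 7 days.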

The subject of series [5] is Lyssavirus rabies. Nature of the series: Antirabies activity against rabies CVS infected in golden hamster BSR cells assessed as inhibition of viral growth at 25 uM treated 1 hr post infection measured after 23 hrs by measuring luciferase signal. In kind it is functional, organism-based. The following applies: time 24.0 hrs.
Series [6] in a line: Selectivity index, ratio of CC50 for cytotoxicity against golden hamster BSR cells to EC50 for antirabies activity against Rabies virus infected in golden hamster BSR cells. Type of series: toxicity, cell-based. The note with it: read-out: Selectivity Index.
Series [7] can be described thus: Selectivity index, ratio of CC50 for cytotoxicity against human Huh7 cells to EC50 for antiviral activity against S-protein based pseudotyped SARS-CoV-2 infected in Huh7 cells. In kind it is functional.
Series [8] has as its target Spike glycoprotein (Severe acute respiratory syndrome coronavirus 2) (UniProt P0DTC2). In words: Binding affinity to SARS-CoV-2 spike protein at 0.16 to 5 uM by SPR analysis. The note with it: dose 0.16-5 µM, DDE = dose-dependent effect. Put shortly:
as §1

Another series concerns the target Spike glycoprotein (Severe acute respiratory syndrome coronavirus 2, UniProt P0DTC2). Nature of the series: Binding affinity to SARS-CoV-2 spike protein assessed as Kd by SPR analysis. Background: Surface plasmon resonance follows binding to a sensor surface in real time, without labels.

Active and inactive are the calls of the source. The rule behind the calls is not given here.

As usually defined, the CC50 is the concentration giving 50% cytotoxicity. In general, Kd refers to the constant that tells how readily two partners part at equilibrium. In general, EC50 refers to the concentration that produces a half-maximal response. For `CC(C)/N=c1\cc2n(-c3ccc(Cl)cc3)c3ccccc3nc-2cc1Nc1ccc(Cl)cc1` [CLOFAZIMINE], the CC50 in the series on Huh-7 turned out to be 44.7 µM. In addition, the Kd in series [1] is 0.28 µM. Also, the EC50 in the series on Lyssavirus rabies [2] was found to be 2.28 µM; with SARS-CoV-2 it was 10 µM. Besides, the CC50 at 24 h in [3] is 323 µM.

What is called LD50 is the dose expected to kill half of the subjects tested. Consider `COc1ccc(-n2c3c/c(=N\C(C)C)c(Nc4ccc(F)cc4)cc-3nc3ccccc32)cn1`, for which the median lethal dose (LD50) at 168 h in [4] was 800 mg/kg. The result in the series on Lyssavirus rabies [5] was Active. For the same compound, the CC50 in the series on Huh-7 amounted to 88.9 µM. For the same compound, the concentration for a half-maximal effect (EC50) with Lyssavirus rabies [2] is 1.41 µM; with SARS-CoV-2, below 10 µM. Also, in series [6], the selectivity ratio is 229. The “Selectivity Index” value in series [7] is above 8.9. The 50% cytotoxic concentration (CC50) at 24 h in [3] worked out at 323 µM.

As for `COc1ccc(-n2c3c/c(=N\C(C)C)c(Nc4cccc(F)c4)cc-3nc3ccccc32)cn1`, the LD50 at 168 h in series [4] came to 800 mg/kg. In addition, the result in the series on Lyssavirus rabies [5] was Active. The CC50 in the series on Huh-7 turned out to be 88.9 µM. Further, the dissociation constant Kd in [1] came out at 0.73 µM; on Spike glycoprotein, 2.52 µM. Moreover, the EC50 in the series on Lyssavirus rabies [2] worked out at 1.45 µM; in the series with SARS-CoV-2, 14.6 µM. In series [6], the selectivity ratio is 223. Also, the “Selectivity Index” value in series [7] came to 6.1. In addition, the Activity result in series [8] is “Dde”.
